Screens from PubChem BioAssay.
In the library only some 1.8% were active in any assay of this set; here they are far more common.
HTRA1 inhibitor: HTRA1 (human) protease inhibition | Q92743 | recombinant HTRA1, FP-rhodamine activity-based probe, fluorescence polarization | inhibition, % at 5.96 µM | actives 0.5% (n = 340,000) | AID 504803; in the data active = inhibition above about 36%;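 note: 0% = enzyme with DMSO and 100% = wells lacking enzyme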
SIAE primary: blocks human sialic acid acetylesterase | Q9HAT2 | SIAE FP-Rh probe binding, fluorescence polarization | inhibition, % at 9.66 µM | actives 0.69% (n = 370,000) | AID 1053197;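 active = inhibition above a cutoff: mean of compounds within the control limits plus 3 SD of those, cut at about 17% in these data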;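 note: 0% = plate median of compound wells and 100% = probe without SIAE protein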
mABHD4 FP: inhibitors of mouse ABHD4. purified mABHD4, FP-Rh probe fluorescence polarization. inhibition, % at 8.92 µM. actives 0.54% (n = 370,000);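 active = inhibition exceeding the mean over every tested compound plus 3 SD, cut at about 30% in these data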;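 note: 0% = plate median of compound wells and 100% = S159A mutant with DMSO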
Target sequence (Q8VD66 whole entry, looked up): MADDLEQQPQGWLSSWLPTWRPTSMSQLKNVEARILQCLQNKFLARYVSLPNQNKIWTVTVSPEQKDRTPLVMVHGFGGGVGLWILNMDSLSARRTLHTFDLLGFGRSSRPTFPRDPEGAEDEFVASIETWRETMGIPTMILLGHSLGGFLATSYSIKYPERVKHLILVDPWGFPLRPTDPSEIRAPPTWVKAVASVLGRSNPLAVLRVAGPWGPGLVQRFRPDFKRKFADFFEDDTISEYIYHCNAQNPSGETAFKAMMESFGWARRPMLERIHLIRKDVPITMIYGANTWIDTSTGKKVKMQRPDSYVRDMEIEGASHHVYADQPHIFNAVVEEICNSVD
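Material: mouse ABHD4 enzyme, wild type; Benchmarks: S159A mutant high control, sample median low control; Buffer or medium: HEPES pH 7.0, NaCl, Pluronic buffer; Signal: fluorescence polarization; Read-out: percent inhibition of probe binding, normalized to plate controls; Timing: pre-incubation 45 min, probe exposure 60 min, at 25 °C; Dosing: 8.92 µM, single dose.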
TCR-CD3 inh: blocks the human TCR-CD3 interaction; inhibition, % at 9.4 µM; actives 0.37% (n = 360,000); AID 651800; TAMRA-labeled TCR probe fluorescence, biochemical; in the data active = inhibition above about 19%;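 note: recombinant mutant TCR 2C K166C tagged with TAMRA read by polarization; 0% = receptor in buffer alone and 100% = receptor with positive control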
DDE Tn7 FP inh: inhibitors of Tn7 peptide binding to human fibrin DD(E); AID 720508; P02675; actives 0.13% (n = 370,000); inhibition, % at 8.3 µM; FP displacement of FITC-Tn7 peptide from fibrin DD(E); 0% = median of compound wells per plate;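 active = inhibition above the mean of compounds falling within the control limits plus 3 SD of them, cut at about 14% in these data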;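 note: 0% = plate median of compound wells and 100% = 10 µM Aha-Tn7 peptide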
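Test system: human clot-derived fibrin DD(E) complex / Quantity: 2 µM final DD(E) protein / Incubation: 10 min plus 3 h, room temperature / Measured by: fluorescence polarization / Benchmarks: high control of 10 µM Aha-Tn7 peptide / Replicates: singlicate testing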
DDE Tn6 FP inh: disrupts Tn6 cyclic peptide binding to fibrin D-Dimer-E complex; P02675; Fibrin DD(E) TRITC-Tn6 fluorescence polarization displacement; inhibition, % at 8.3 µM; actives 0.21% (n = 370,000); AID 720509;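 active = inhibition above a per-campaign cutoff: mean of compounds within control limits plus 3 SD, cut at about 15% in these data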;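 note: 0% = median of all compound wells on the plate and 100% = blocking peptide control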
SIAE inh conf: human SIAE inhibition, confirmation; shares compounds with SIAE primary; SIAE FP-Rh activity-based probe, fluorescence polarization; inhibition, % at 9.66 µM; actives 13% (n = 2,300); AID 1117263;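 active = mean inhibition of the replicates above the hit cutoff set in the primary screen, cut at about 17% in these data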;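 note: 0% = SIAE with DMSO and probe and 100% = probe without SIAE; inhibitors lower polarization as more probe stays unbound to SIAE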
Numbers without * were called inactive; / = no result shown.

SMILES	HTRA1 inhibitor	SIAE primary	mABHD4 FP	TCR-CD3 inh	DDE Tn7 FP inh	DDE Tn6 FP inh	SIAE inh conf
CCOc1ccc(NC(=S)Nc2cccc3ccccc23)cc1	1	18*	0	3	1	8	0
O=C(c1ccco1)N1CCCC(Nc2ccc3c(c2)OCCO3)C1 (stereo not drawn)	8	5	-3	3	6	1	/
CCC[C@@H](CN1CCC[C@H]1CN1C(N)=NC[C@@H]1Cc1ccccc1)N1C[C@@H](Cc2ccccc2)N(CCCC2CCCC2)C1=N	0	/	/	/	/	/	/
O=C(NCC1CCCCC1)c1cc(S(=O)(=O)N2CCOCC2)ccc1F	6	79*	2	-3	6	2	-2
CN(c1cccnc1)c1ccc(NC(=O)CCc2c[nH]c3ccccc23)cc1Br	/	32*	23	-6	2	-7	45*
COc1cc(N=Nc2cccc(S(N)(=O)=O)c2)c2ccccc2c1N	30	26*	-1	1	10	-26	-2
Cc1ccc(NC(=O)CN2C(=O)S/C(=C\c3cc(Cl)c(OCC(=O)O)c(Cl)c3)C2=O)cc1	5	-2	9	-1	1	-5	/
O=[N+]([O-])c1ccc(O)c(/C=N/n2cnc3ccccc32)c1	7	-10	-1	-1	7	-1	/
O=C(OCc1nc2scc(-c3ccccc3)c2c(=O)[nH]1)c1ccco1	-8	0	-3	3	3	-5	/
NC(=S)N/N=C/c1ccccc1O	-3	4	2	-2	-6	2	/
COC(=O)[C@]12C[C@H](CC(=O)NCCCCc3ccccc3)C(=O)N(Cc3ccco3)C1=C[C@H](COCc1ccccc1)O[C@@H]2C	/	1	-4	/	6	3	/
C[C@H](CO)N1C[C@H](C)[C@H](CN(C)C(=O)NC2CCCCC2)OCc2cnnn2CCCC1=O	/	4	-5	-13	6	-4	/
COC(=O)CNC(=O)C1Nc2ccccc2C2C=CCC12 (stereo not drawn)	11	5	20	-7	3	1	/
CCCCOCCCNc1ncnc2c1[nH]c1ccccc12	-3	18*	2	-6	2	3	4
NC(=O)c1ncn([C@@H]2O[C@H](C(=O)N[C@H](Cc3c[nH]c4ccccc34)C(=O)N3CCN(C(=O)N4CCCCC4)CC3)[C@@H](O)[C@H]2O)n1	/	17*	-3	3	-1	-5	8
COc1ccc(NC(=O)CC2SC(=NCC3CCCO3)NC2=O)cc1 (stereo not drawn)	0	17*	1	1	5	4	-3
Fc1cccc2sc(Nc3nc4c(F)cccc4s3)nc12	-8	0	2	-2	2	-2	/
NC(=O)CCn1cnc2ccccc21	3	-3	-1	-5	-2	0	/
Cc1ccc(/C=C/c2nc3ccccc3[nH]2)o1	2	24*	9	2	6	3	-7
Cc1ccccc1NC(=O)c1ccc2nc(N3CCOCC3)sc2c1	-4	-4	0	2	6	-3	/
O=S1(=O)C=CCN1Cc1cn(Cc2ccc(F)cc2)nn1	/	7	0	/	0	-3	/
CN(C(=O)[C@H]1O[C@@H](n2cnc3c(=O)[nH]c(N)nc32)[C@H](O)[C@@H]1O)C1CCCCC1	/	41*	-6	-3	1	-2	46*
COc1ccccc1OCC(=O)Nc1ccc(C(N)=O)cc1	1	18*	3	1	1	0	-2
COC(=O)[C@@H](Cc1ccc(O)cc1)NC(=O)[C@H]1O[C@@H](n2cnc3c(=O)[nH]c(N)nc32)[C@H](O)[C@@H]1O	/	1	3	1	0	7	/
CCc1cc(/C(Cc2csc(C)n2)=N/O)c(O)cc1O	19	19*	-1	-5	-9	6	14
SMILES	HTRA1 inhibitor	SIAE primary	mABHD4 FP	TCR-CD3 inh	DDE Tn7 FP inh	DDE Tn6 FP inh	SIAE inh conf
Nn1c(SCC(=O)N2CCCC2)nnc1-c1cccs1	1	17*	6	1	7	10	-1
O=C(CCc1c[nH]c2ccccc12)Nc1ccc(Nc2ccccc2)cc1	/	17*	9	-8	-2	-5	13
Cc1cc(Nc2ccccc2C(=O)O)nc2nc3ccccc3c(=O)n12	-2	23*	-2	4	2	1	-4
COc1ccc(C(=O)Oc2ccc3c(C)cc(=O)oc3c2C(C)=O)cc1	-3	17*	0	-2	2	4	-1
O=C(Nc1ccc2nc(-c3ccccc3)[nH]c2c1)c1ccco1	-10	-3	-4	4	0	-13	/
CN1CCN(c2nc3ccccc3nc2C(C#N)S(=O)(=O)c2ccccc2)CC1 (stereo not drawn)	/	0	0	-4	6	-3	/
CCOc1ccc2[nH]c3c(NCCc4ccc(OC)c(OC)c4)ncnc3c2c1	11	19*	15	-10	7	-6	14
CC1C(=O)N2CCCc3cc(NC(=O)CC(C)(C)C)cc1c32 (stereo not drawn)	9	5	1	-2	-1	1	/
Cc1ccc(NC(=O)CN(C)C(=O)C2CCC2)cc1	20	2	5	-1	-7	-6	/
CN(C)c1ccc(CN(CC2CCCO2)C(=O)c2cc3ccccc3o2)cc1 (stereo not drawn)	-2	20*	2	5	-8	0	-1
O=C(O)c1cccc([N+](=O)[O-])c1C(=O)Nc1ccc2ccccc2c1	2	21*	2	-1	2	-6	7
CS(=O)(=O)N1CCN(c2ccc(NC(=S)NC(=O)c3ccccc3[N+](=O)[O-])cc2)CC1	6	20*	1	3	3	1	-1
O=C(NNc1nc2c(F)cccc2s1)c1ccc(F)cc1	11	8	7	-7	8	-2	/
Cn1cc(C2(C)CCOc3ccccc32)c2ccccc21 (stereo not drawn)	/	2	-6	/	7	-9	/
O=C(O)COc1ccc(/C=C/c2ccc3cccc([N+](=O)[O-])c3n2)cc1	-5	-20	-17	1	5	-6	/
CC1(C(=O)O)CCCN1C(=O)c1ccccc1OC(F)(F)F (stereo not drawn)	/	1	-7	3	0	1	/
O=C(COc1ccccc1)NC(=S)Nc1cccc2c(O)cccc12	2	25*	29	12	9	-2	4
COc1ccc(S(=O)(=O)Nc2cc3c4c(c2)CCN4C(=O)CC3)cc1	-4	17*	-5	-4	-2	-7	5
O=c1[nH]c(=O)n2ncnc2[nH]1	6	-8	-8	-5	1	1	/
O=C(Nc1ccccc1N1CCOCC1)c1cc(-c2ccncc2)nc2ccccc12	10	22*	7	2	-4	0	2
COCCCn1cc(CN2CC(N3CCN(C4CCN(C)CC4)CC3)CS2(=O)=O)nn1 (stereo not drawn)	/	1	-13	3	-4	-7	/
